By IC50 is commonly meant the concentration needed to halve the response being measured. Broadly, the ΔTm is the change in melting temperature against a reference sample.

For series [1], the target named is T1, Nicotinamide phosphoribosyltransferase (Homo sapiens, UniProt P43490). Nature of the series: Inhibition of NAMPT (unknown origin) using NAM as substrate incubated for 5 mins followed by substrate addition measured after 15 mins by fluorometric method.
Target sequence in this assay (P43490 whole entry): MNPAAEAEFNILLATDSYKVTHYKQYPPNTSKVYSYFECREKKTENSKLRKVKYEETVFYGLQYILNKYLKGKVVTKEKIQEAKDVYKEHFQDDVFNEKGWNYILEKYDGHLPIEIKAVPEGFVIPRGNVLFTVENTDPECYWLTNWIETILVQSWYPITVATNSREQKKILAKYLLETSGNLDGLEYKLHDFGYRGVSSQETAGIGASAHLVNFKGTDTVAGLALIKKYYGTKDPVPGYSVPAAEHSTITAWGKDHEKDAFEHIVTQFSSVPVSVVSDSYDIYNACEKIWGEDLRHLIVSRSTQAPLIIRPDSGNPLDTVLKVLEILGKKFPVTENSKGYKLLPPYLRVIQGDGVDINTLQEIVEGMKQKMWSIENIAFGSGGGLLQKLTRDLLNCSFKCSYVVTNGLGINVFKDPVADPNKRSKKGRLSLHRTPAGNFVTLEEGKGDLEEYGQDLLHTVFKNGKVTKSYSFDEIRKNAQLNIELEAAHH
The target of series [2] is T2, Histone deacetylase 1 (Homo sapiens, UniProt Q13547). Nature of the series: Inhibition of recombinant full length human C-terminal His/flag-tagged HDAC1 expressed in baculovirus infected Sf9 insect cells after 30 mins by fluorescence assay.
T2 sequence (Q13547 whole entry): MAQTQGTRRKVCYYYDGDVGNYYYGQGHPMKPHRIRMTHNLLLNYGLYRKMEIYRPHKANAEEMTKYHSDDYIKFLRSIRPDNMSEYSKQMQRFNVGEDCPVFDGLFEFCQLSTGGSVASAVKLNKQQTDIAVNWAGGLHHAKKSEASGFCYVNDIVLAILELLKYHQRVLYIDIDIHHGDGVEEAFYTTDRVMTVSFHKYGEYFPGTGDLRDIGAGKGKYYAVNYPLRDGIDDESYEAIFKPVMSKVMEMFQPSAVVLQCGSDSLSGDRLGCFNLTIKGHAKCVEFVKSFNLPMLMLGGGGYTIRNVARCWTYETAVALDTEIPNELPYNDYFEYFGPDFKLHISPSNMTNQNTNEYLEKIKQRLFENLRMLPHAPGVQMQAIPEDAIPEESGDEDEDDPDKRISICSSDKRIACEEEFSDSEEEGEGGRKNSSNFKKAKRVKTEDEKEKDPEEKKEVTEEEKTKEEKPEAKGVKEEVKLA
Series [3] has as its system HCT-116. As to the kind of experiment: cells. It is filed as functional, cell-based. Conditions: Homo sapiens, HCT-116, 72 h.
In the next series the test system is A549. Nature of the series: cells. It is filed as functional, cell-based. Conditions: Homo sapiens, A549, 72 h.
For a further series, the system named is HepG2. Nature of the series: cells. It is filed as functional, cell-based. Conditions: Homo sapiens, HepG2, 72 h.
The target of series [4] is Histone deacetylase 3/NCoR1 (Homo sapiens, UniProt O15379). As to the kind of experiment: Inhibition of human recombinant HDAC3/GST-tagged NCOR1 DAD (397 to 503 residues) expressed in baculovirus expression system after 30 mins by fluorescence assay.
Chain of Histone deacetylase 3/NCoR1 (O15379 whole entry, the tested form may be a part): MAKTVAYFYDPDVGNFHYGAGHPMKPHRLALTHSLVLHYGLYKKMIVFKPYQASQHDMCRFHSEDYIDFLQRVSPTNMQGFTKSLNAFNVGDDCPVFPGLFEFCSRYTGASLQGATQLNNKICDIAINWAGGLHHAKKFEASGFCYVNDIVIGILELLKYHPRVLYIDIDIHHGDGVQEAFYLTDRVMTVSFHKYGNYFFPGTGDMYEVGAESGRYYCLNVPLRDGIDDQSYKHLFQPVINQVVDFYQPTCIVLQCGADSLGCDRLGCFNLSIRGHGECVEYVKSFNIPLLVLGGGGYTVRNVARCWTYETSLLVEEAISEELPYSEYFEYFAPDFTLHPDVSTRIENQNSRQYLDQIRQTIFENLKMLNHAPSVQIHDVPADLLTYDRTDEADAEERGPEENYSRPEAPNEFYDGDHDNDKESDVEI
Chain of Histone deacetylase 3/NCoR1 (O75376 whole entry, further chain, the tested form may be a part): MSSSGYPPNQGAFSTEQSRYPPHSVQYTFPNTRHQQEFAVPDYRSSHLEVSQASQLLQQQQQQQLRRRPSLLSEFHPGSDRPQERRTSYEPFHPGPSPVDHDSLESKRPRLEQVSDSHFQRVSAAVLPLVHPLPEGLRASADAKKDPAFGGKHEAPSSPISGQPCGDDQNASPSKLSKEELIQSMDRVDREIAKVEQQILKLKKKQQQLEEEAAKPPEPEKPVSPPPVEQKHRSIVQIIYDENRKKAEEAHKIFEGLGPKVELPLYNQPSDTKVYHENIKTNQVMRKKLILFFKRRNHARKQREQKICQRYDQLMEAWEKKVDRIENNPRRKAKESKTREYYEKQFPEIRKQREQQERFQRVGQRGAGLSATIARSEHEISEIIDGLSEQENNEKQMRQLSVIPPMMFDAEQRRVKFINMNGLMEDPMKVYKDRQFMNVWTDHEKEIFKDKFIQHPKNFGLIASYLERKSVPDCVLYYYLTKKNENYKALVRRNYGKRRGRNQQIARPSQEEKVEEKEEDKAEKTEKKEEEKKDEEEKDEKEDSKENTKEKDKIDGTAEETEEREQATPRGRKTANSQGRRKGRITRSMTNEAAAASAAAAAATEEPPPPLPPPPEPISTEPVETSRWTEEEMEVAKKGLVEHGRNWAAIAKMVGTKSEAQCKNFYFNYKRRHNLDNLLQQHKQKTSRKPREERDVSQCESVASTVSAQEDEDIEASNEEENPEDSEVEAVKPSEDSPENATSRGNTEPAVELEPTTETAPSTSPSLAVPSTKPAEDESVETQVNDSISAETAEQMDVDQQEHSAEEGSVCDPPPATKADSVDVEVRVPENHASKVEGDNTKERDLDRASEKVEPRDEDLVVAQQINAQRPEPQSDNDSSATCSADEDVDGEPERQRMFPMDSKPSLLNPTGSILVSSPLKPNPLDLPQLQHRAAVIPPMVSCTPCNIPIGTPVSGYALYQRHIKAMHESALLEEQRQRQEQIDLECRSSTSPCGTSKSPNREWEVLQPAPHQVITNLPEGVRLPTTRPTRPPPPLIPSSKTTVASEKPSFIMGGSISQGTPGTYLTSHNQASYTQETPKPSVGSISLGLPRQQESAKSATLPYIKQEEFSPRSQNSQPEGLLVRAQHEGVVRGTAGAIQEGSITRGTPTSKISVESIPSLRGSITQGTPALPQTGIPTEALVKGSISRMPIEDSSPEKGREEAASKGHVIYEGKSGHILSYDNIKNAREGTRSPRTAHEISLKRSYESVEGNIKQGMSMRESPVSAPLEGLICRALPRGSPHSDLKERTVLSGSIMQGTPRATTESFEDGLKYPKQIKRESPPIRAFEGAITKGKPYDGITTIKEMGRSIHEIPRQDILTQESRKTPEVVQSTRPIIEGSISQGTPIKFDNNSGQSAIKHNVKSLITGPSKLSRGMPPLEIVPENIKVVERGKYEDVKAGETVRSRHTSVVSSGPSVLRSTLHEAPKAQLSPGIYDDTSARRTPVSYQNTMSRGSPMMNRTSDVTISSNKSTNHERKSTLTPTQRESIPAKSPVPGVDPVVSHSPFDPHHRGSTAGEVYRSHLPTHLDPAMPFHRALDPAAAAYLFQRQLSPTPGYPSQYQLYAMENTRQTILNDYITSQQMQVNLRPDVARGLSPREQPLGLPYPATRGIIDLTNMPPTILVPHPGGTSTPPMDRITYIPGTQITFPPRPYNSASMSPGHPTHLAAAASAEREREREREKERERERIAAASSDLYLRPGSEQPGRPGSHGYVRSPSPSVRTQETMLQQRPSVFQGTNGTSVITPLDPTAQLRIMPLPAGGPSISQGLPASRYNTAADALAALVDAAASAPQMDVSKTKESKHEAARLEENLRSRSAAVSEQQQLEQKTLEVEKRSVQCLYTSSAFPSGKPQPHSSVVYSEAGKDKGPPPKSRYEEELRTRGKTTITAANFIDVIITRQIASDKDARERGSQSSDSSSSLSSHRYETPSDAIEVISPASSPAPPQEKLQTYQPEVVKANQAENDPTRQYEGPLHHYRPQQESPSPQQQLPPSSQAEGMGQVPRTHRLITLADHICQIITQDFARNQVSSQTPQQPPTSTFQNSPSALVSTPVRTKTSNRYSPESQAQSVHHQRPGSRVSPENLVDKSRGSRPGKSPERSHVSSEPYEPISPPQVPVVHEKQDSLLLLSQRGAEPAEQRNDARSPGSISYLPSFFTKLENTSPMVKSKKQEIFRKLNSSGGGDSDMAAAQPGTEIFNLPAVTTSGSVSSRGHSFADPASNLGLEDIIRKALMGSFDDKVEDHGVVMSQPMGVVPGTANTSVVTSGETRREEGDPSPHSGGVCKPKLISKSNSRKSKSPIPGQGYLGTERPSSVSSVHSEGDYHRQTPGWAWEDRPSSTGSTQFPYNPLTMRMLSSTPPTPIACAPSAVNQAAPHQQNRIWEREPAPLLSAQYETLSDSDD
Series [5] concerns the target T3, Protein deacetylase HDAC6 (Homo sapiens, UniProt Q9UBN7).
T3 sequence (Q9UBN7 whole entry): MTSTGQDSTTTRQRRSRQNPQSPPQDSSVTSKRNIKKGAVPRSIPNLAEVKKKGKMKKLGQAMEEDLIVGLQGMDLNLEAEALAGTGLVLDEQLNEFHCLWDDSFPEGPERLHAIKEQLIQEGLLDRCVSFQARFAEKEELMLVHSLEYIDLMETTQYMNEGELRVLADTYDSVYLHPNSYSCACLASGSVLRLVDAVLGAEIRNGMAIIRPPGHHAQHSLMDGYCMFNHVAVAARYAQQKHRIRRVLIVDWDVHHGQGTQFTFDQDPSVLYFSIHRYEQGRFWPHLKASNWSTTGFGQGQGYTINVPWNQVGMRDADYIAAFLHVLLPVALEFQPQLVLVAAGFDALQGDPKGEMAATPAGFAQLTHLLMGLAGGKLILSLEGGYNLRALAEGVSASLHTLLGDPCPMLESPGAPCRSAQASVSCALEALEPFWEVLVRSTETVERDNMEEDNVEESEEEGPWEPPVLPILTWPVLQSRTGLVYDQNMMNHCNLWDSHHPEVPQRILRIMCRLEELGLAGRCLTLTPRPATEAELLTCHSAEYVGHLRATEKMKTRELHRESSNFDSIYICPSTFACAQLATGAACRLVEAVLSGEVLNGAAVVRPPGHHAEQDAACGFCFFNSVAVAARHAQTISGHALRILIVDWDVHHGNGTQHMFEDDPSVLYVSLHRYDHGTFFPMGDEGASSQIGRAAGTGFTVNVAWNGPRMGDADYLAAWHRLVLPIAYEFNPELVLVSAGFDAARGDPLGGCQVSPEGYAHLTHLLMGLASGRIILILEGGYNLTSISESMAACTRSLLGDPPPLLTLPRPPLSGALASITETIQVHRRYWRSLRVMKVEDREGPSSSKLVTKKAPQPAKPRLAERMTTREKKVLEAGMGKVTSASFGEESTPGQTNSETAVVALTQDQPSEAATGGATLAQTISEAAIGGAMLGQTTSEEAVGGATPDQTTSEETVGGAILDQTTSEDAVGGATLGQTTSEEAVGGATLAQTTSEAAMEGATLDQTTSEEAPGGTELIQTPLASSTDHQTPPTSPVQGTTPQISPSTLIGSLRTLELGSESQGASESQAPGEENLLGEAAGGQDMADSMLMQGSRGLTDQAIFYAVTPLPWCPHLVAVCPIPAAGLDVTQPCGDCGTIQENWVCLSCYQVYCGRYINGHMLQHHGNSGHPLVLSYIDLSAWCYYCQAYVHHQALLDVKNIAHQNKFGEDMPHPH
As to the kind of experiment: Inhibition of recombinant human full length C-terminal flag-tagged HDAC6 expressed in baculovirus infected Sf9 insect cells after 30 mins by fluorescence assay.

In series [6] the target is T1, Nicotinamide phosphoribosyltransferase. As to the kind of experiment: Binding affinity to NAMPT in human HCT116 cells assessed as change in melting temperature at 10 uM after 3 hrs by CETSA. It is filed as cell-based.
Target sequence in this assay (P43490 whole entry, looked up): as the sequence (P43490 whole entry) above
Another series concerns the target Histone deacetylase 2 (Homo sapiens, UniProt Q92769).
The next series addresses Histone deacetylase 4 (Homo sapiens, UniProt P56524). As to the kind of experiment: Inhibition of recombinant human N-terminal GST-tagged HDAC4 (612 to end residues) expressed in baculovirus infected Sf9 insect cells after 30 mins by fluorescence assay.
A further series has as its target T4, Histone deacetylase 8 (Homo sapiens, UniProt Q9BY41).
T4 sequence (Q9BY41 whole entry): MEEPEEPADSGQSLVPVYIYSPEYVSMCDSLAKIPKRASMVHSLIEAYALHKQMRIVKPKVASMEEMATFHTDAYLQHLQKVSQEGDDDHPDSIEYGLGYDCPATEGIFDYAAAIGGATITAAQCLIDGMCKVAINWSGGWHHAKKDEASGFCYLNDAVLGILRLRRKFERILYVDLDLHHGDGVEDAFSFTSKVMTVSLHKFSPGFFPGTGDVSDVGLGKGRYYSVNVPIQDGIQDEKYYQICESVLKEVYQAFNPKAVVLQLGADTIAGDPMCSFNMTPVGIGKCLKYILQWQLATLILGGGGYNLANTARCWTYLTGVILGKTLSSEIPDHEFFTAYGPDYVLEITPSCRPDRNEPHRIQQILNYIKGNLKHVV
Nature of the series: Inhibition of recombinant human full length C-terminal His-tagged HDAC8 expressed in baculovirus infected Sf9 insect cells after 30 mins by fluorescence assay.

Series [7] addresses T5, Histone deacetylase (Homo sapiens) (UniProt Q13547+O15379+Q9UBN7+Q92769+Q9UQL6+Q8WUI4+Q9BY41+Q96DB2+P56524+Q9UKV0+Q969S8). Nature of the series: Inhibition of HDAC in human HCT116 cells assessed as increase in acetyl-histone H3 level at 1 to 5 uM after 24 hrs by Western blot analysis. It is filed as cell-based. The essentials:
(§1)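 HCT116 cells were treated for 24 h at 1 μM and 5 μM. Acetylated histone H3 and acetylated histone H4 were detected by Western blot.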
A general note: Immunoblotting shows a protein as a band on a membrane.

The target of series [8] is T5, Histone deacetylase (Homo sapiens). As to the kind of experiment: Inhibition of HDAC in human HCT116 cells assessed as increase in acetyl-histone H4 level at 1 to 5 uM after 24 hrs by Western blot analysis. It is filed as cell-based. An outline of the steps:
as §1

Series [9] addresses T1, Nicotinamide phosphoribosyltransferase. Nature of the series: Inhibition of NAMPT in human HCT116 cells assessed as decrease in cellular NAD+ level after 24 hrs by MTT dye based spectrophotometric analysis. It is filed as cell-based. The essentials: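 HCT116 cells were exposed to a concentration series for 24 h. Cellular NAD+ level was measured and concentration–response curves were fitted.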
Target sequence in this assay (P43490 whole entry, looked up): as the sequence (P43490 whole entry) above
For orientation: Formazan colour is commonly taken as a measure of viable cells.

Series [10] concerns the target T2, Histone deacetylase 1. As to the kind of experiment: Potency index, ratio of SAHA IC50 to compound IC50 for recombinant human full length C-terminal His/flag-tagged HDAC1 expressed in baculovirus infected Sf9 insect cells.
The test system of series [11] is HCT-116. As to the kind of experiment: animal or person. It is filed as functional, Homo sapiens. Conditions: Mus musculus, HCT-116, ip, 72 h, read-out: TGI.
Series [12] has as its system Mus musculus. Nature of the series: Toxicity in BALB/C nude mouse xenografted with human HCT116 cells assessed as body weight loss at 25 mg/kg, ip bid administered for 21 consecutive days measured every 3 days. Format: organism-based. The settings on record: in vivo, 72 h. An outline of the steps:
(§2)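 HCT116 tumour xenografts were grown in nude mice. Agents were given ip twice daily for 21 consecutive days. Tumour growth and body weight were followed. Tumour growth inhibition (TGI) and relative increment ratio (T/C) were derived. Data are mean ± standard deviation, compared with the control group by Student's t test.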
A general note: In xenograft studies the graft and the host belong to different species.

The test system of series [13] is HCT-116. As to the kind of experiment: Antitumor activity against human HCT116 cells xenografted in BALB/C nude mouse assessed as tumor growth inhibition at 15 mg/kg, ip bid administered for 21 consecutive days measured every 3 days. Conditions: HCT-116, ip, 72 h, read-out: TGI. It is filed as functional. An outline of the steps: as §2
For series [14], the system named is Mus musculus. As to the kind of experiment: Toxicity in BALB/C nude mouse xenografted with human HCT116 cells assessed as body weight loss at 15 mg/kg, ip bid administered for 21 consecutive days measured every 3 days. It is filed as organism-based. Conditions: in vivo, 72 h. An outline of the steps: as §2

Activity calls are given as the source filed them. No cut-off for these calls is given here.

Chain of Histone deacetylase 4 (P56524 whole entry): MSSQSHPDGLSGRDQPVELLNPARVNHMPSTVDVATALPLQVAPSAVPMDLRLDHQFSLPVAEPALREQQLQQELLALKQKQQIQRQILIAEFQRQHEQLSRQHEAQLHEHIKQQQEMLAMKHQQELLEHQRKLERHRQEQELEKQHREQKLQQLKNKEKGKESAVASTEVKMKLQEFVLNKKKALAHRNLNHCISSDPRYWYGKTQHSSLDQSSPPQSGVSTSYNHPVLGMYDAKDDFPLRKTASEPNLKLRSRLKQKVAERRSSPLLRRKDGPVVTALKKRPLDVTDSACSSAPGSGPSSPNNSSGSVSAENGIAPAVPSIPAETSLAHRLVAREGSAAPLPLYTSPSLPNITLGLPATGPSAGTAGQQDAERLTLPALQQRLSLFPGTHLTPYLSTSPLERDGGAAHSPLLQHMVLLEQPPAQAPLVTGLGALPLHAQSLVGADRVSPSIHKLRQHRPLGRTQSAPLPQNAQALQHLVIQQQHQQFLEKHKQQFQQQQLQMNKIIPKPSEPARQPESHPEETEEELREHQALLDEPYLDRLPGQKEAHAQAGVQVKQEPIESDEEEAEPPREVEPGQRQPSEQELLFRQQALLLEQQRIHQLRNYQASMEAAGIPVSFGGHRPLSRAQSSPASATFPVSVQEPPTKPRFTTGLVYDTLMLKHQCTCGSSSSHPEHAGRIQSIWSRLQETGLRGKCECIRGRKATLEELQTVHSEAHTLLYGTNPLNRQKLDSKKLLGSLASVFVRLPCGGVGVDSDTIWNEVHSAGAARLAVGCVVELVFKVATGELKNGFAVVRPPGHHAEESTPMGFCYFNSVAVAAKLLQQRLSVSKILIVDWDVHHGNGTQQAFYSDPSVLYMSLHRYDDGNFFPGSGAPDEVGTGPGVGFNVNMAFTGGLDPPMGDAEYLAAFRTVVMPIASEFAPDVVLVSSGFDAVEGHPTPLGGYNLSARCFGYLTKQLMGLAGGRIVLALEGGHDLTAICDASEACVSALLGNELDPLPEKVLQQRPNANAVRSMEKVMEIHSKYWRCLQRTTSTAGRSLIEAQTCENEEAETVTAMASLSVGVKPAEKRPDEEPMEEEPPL

Turning to `O=C(NO)c1ccc(CN(Cc2ccc(F)cc2)c2ncc(C(=O)NCCCn3ccnc3)s2)cc1`, the IC50 was found to be 0.014 µM in [1]; 0.046 µM on Histone deacetylase 1 [2]; 99 µM in the series with HCT-116 [3]; 7.3 µM in the series on A549; 79 µM in the series on HepG2.

As to `CC(C)CCN(CCCCCCC(=O)NO)c1ncc(C(=O)NCc2cccnc2)s1`, the concentration for half-maximal inhibition (IC50) is 0.22 µM in series [1]; 0.036 µM on Histone deacetylase 1 [2]; 12 µM in the series on HCT-116 [3]; 19 µM in the series on A549; 7 µM in the series on HepG2.

Regarding `O=C(CCCCCCN(Cc1ccc(F)cc1)c1ncc(C(=O)NCCCn2ccnc2)s1)NO`, the IC50 in series [4] is 0.0041 µM; in series [5], 0.0062 µM; in [1] it was 0.019 µM; on Histone deacetylase 1 [2], 0.036 µM; with HCT-116 [3], 9.7 µM; in the series with A549, 9.7 µM. For the same compound, the IC50 came out at 9.4 µM in the series with HepG2, 0.033 µM on Histone deacetylase 2, 21 µM on Histone deacetylase 4 and 0.351 µM on Histone deacetylase 8. The ΔTm in [6] is 7.36 °C. Moreover, the inhibition entry in series [7] and in [8] was “Dose-dependent effect” in each case. Further, the inhibition entry in series [9] was “Active”.

As for `CC(C)CCN(CCCCCC(=O)NO)c1ncc(C(=O)NCCCn2ccnc2)s1`, the half-inhibitory concentration (IC50) is 0.02 µM in [1]; 0.06 µM at Histone deacetylase 1 [2]; 85 µM with HCT-116 [3]; 13 µM in the series on A549; 106 µM in the series on HepG2.

For the compound `CC(C)CCN(CCCCCCC(=O)NO)c1ncc(C(=O)NCCCn2ccnc2)s1`, the half-inhibitory concentration (IC50) is 0.00067 µM in [4]; 0.00064 µM in [5]; 0.015 µM in series [1]; 0.002 µM on Histone deacetylase 1 [2]; 30 µM in the series on HCT-116 [3]; 5.2 µM in the series on A549. Moreover, the concentration for half-maximal inhibition (IC50) with HepG2 turned out to be 24 µM; on Histone deacetylase 2, 0.0068 µM; at Histone deacetylase 4, 12 µM; at Histone deacetylase 8, 0.204 µM. Besides, the ΔTm in series [6] is 3.01 °C. For the same compound, on Histone deacetylase 1 [10], the Ratio IC50 amounted to 10. The inhibition entry in series [7] and in [8] was “Dose-dependent effect” each time. Moreover, the inhibition entry in [9] was “Active”. Also, in the series with HCT-116 [11], the inhibition in vivo at 25 mg/kg came out at 42%. Further, the Activity result with Mus musculus [12] is reported as “Non-Toxic”.

Turning to `O=C(CCCCCCN(Cc1ccc(F)cc1)c1ncc(C(=O)NCc2cccnc2)s1)NO`, the IC50 in series [1] turned out to be 0.47 µM; on Histone deacetylase 1 [2], 0.095 µM; with HCT-116 [3], 17 µM; in the series on A549 it was 22 µM; in the series on HepG2 it was 14 µM.

As for `O=C(CCCCCN(Cc1ccc(F)cc1)c1ncc(C(=O)NCCCn2ccnc2)s1)NO`, the concentration for half-maximal inhibition (IC50) in [1] was 0.007 µM; on Histone deacetylase 1 [2], 0.1 µM; in the series with HCT-116 [3] it was 19 µM; in the series on A549 it was 54 µM; in the series on HepG2 it was 30 µM.

With `O=C(/C=C/c1ccc(CN(Cc2ccc(F)cc2)c2ncc(C(=O)NCCCn3ccnc3)s2)cc1)NO`, the IC50 in series [1] is 0.014 µM; at Histone deacetylase 1 [2], 0.091 µM; in the series with HCT-116 [3], 83 µM; with A549 it was 2.7 µM; in the series with HepG2, 13 µM.

In the series on A549, `O=C(/C=C/c1cccnc1)NCCCCC1CCN(C(=O)c2ccccc2)CC1` [DAPORINAD] registered a 50% inhibitory concentration (IC50) of 3.7 µM. Moreover, the inhibition in vivo at 15 mg/kg in the series with HCT-116 [13] was found to be 39%. Also, the Activity entry in the series on Mus musculus [14] is “Non-Toxic”.

With `O=C(CCCCCCCN(Cc1ccc(F)cc1)c1ncc(C(=O)NCCCn2ccnc2)s1)NO`, the IC50 in series [1] was 0.018 µM; on Histone deacetylase 1 [2] it was 0.044 µM; in the series with HCT-116 [3], 63 µM; with A549 it was 6.6 µM; in the series on HepG2, 26 µM.

With `O=C(CCCCCCC(=O)Nc1ccccc1)NO` [VORINOSTAT], the Activity result with Mus musculus [12] is on record as “Non-Toxic”.

The values are drawn from ChEMBL document CHEMBL4138269, “Dual NAMPT/HDAC Inhibitors as a New Strategy for Multitargeting Antitumor Drug Discovery” (ACS Med Chem Lett, 2018).
